E coli RNAP: E. coli RNAP inhibitors, biochemical; DNA-directed RNA polymerase subunit beta (Escherichia coli (strain K12)), P0A8V2; E. coli RNA polymerase, fluorescence transcription assay; inhibition, %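 (tested at 10 µM)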; 0.2% of 62,000 active; AID 559, 2006; in the data active = inhibition above about 20%;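 also: 0% = enzyme without compound and 100% = no enzyme blank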
RORa activator: activators of orphan receptor RORA, primary screen, cell-based, luminescence; Nuclear receptor ROR-alpha (Homo sapiens), P35398; CHO-K1 Gal4-RORA LBD luciferase reporter; percent increase over mock-subtracted basal signal; activation, % at 10 µM; 1.5% of 65,000 active;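 active = activation above the mean of all tested compounds plus 3 SD, cut at about 49% in these data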;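 also: 0% = DMSO-treated RORA cells and 100% = added signal equal to DMSO minus mock-transfected cells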
HePTP inhibitor: inhibitors of human HePTP phosphatase, primary screen, biochemical, absorbance, leukemia target. inhibition, % at 20 µM. recombinant HePTP phosphatase activity, OD absorbance. AID 521, 2006. 0.64% of 110,000 active; in the data active = inhibition above about 50%;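 also: plate controls were vehicle for no effect and reference inhibitor for full effect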
Target sequence (P35236 whole entry, looked up): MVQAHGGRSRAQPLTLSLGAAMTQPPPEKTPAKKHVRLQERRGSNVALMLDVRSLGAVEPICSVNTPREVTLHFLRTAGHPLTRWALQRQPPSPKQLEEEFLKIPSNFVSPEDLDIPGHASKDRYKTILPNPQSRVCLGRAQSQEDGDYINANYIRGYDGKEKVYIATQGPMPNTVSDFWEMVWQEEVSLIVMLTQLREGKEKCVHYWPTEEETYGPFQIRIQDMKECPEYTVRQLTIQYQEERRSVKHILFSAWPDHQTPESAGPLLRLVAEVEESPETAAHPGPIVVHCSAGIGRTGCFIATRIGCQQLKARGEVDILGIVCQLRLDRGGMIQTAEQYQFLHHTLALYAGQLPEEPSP
MMP13 inh: human MMP13 inhibitors, primary screen, biochemical, FRET peptide cleavage; Collagenase 3 (Homo sapiens), P45452; MMP-13 fTHP FRET cleavage, Mca fluorescence; inhibition, % at 4 µM; 0.07% of 65,000 active;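 active = inhibition above the mean of compound-free control plate wells plus 3 SD, cut at about 14% in these data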;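 also: 0% = DMSO wells and 100% = wells with reference MMP-13 inhibitor after basal subtraction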
AP ELISA ortho: alternative complement pathway inhibitors, primary screen, biochemical, ELISA, human serum, orthogonally pooled compounds; 0.08% of 62,000 active; AID 1235, 2008; LPS-coated ELISA, C3 deposition; tested in compound mixtures; inhibition, % at 5 µM;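 active = inhibition above 30% in each of the two pooled mixtures holding the compound, so the lower value exceeds 30%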;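 also: 0% = serum in Mg-EGTA without compound and 100% = EDTA serum blank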
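Test system – human serum alternative complement pathway, C3 deposition on LPS-coated wells · Buffer or medium – diluted human serum in Mg2+-EGTA GVB++ · Compound dosing – 5 µM each compound, pools of ten, 50 µM per pool · Schedule – 1 h serum-compound exposure at 37 °C · Measured by – Anti-C3 ELISA, OD 450 nm · Read-out basis – percent inhibition of C3 deposition onto LPS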
SF-1 act: activators of human SF-1, primary screen, cell-based, CHO-K1, Gal4-SF-1 LBD, luciferase luminescence. Steroidogenic factor 1 (Homo sapiens), Q13285. CHO-K1 Gal4-SF-1 LBD luciferase reporter; % increase over DMSO SF-1-specific signal. activation, % at 10 µM. 1.9% of 65,000 active;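 active = activation above the mean activation of all tested compounds plus 3 SD, cut at about 50% in these data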
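Assay system: CHO-K1 cells co-transfected with Gal4 DBD–human SF-1 LBD, 5xGal4 luciferase reporter / Input: 4,000 cells per well / Incubation: 20 h compound exposure at 37 °C after 1 h cell settling / Detection: SteadyLite luciferase luminescence / Control set: DMSO negative control and −SF1 background wells / Replication: one test per compound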
Numbers without * were called inactive; nt = not tested or not shown; ! = not active in a repeat. Rows were chosen to be rich in hits. Some 2.4% of all compounds tested hit in one or more screens of this group.

SMILES | E coli RNAP | RORa activator | HePTP inhibitor | MMP13 inh | AP ELISA ortho | SF-1 act
COCCCNC(=O)Cc1ccc(OC)c(OC)c1 | nt | nt | 6 | nt | nt | nt
Cc1ccnc(NC(=O)CSc2nc3ccccc3s2)c1 | nt | nt | -9 | nt | nt | nt
Cc1occc1C(=O)Nc1ccc2c(c1)CCC2 | 9 | 55* | 12 | 0 | 0 | 75*
O=C(Nc1ccc2sccc2c1)c1ccc(Cl)s1 | 11 | 34 | 11 | 4 | 10 | 60*
O=C(Nc1cccc(Br)c1)c1cc2ccccc2o1 | -3 | 71* | -11 | 4 | 16 | 46
CCCCOc1ccc(C(CC(=O)O)CC(=O)O)cc1 | nt | nt | 7 | nt | nt | nt
O=C(Nc1ccc(F)cc1)Nc1cccc2cccnc12 | nt | nt | 4 | nt | nt | nt
O=C(NCCNC(=O)c1c(O)c2ccccc2oc1=O)c1ccccc1 | nt | nt | -2 | nt | nt | nt
Cc1cccc(NC(=O)c2cc3ccccc3o2)c1 | 12 | 26 | 3 | -15 | -2 | 90*
CC(C)c1cc(C(=O)Nc2sc3c(c2C#N)CCC3)no1 | -5 | 76* | -3 | 3 | 1 | 46
O=C1CC(Nc2ccc(N3CCOCC3)cc2)C(=O)N1c1cccc(Cl)c1 (configuration not stated) | nt | nt | 1 | nt | nt | nt
CCOC(=O)c1sc(NC(=O)c2ccc(Cl)cc2Cl)nc1C | nt | nt | -9 | nt | nt | nt
CCOC(=O)c1ccc(NC(=O)c2nn(C)cc2Br)cc1 | 4 | 76* | 6 | 8 | 6 | 47
Cc1ncoc1C(=O)Nc1ccc(Oc2ccccc2)cc1 | 6 | 32 | 5 | -1 | 2 | 59*
Cc1nn2cc(-c3ccc(N)cc3)nc2s1 | 8 | 22 | 10 | -7 | 5 | 88*
O=C(Nc1cccc([N+](=O)[O-])c1)c1cc(-c2ccco2)nc2ccccc12 | nt | nt | 103* | nt | nt | nt
O=C(Nc1nccs1)c1ccc(COc2ccccc2Br)o1 | 10 | 21 | 5 | -2 | 1 | 60*
Cc1ccc(-c2csc(NC(=O)c3ccc4c(c3)OCO4)n2)cc1 | nt | nt | 0 | nt | nt | nt
Cc1ccc(Cl)cc1NC(=O)c1ccc(N(Cc2ccccc2)S(C)(=O)=O)cc1 | nt | nt | -12 | nt | nt | nt
COc1ccc(C(=O)/C=C/c2cccc(OC)c2)cc1 | nt | nt | 9 | nt | nt | nt
O=C(Nc1cccc(Cl)c1)NC1CCCCC1 | 6 | 54* | 3 | 3 | -2 | 59*
COc1ccc(C(O)P(=O)(O)CCc2ccccc2)cc1 (configuration not stated) | 5 | 52* | -12 | 0 | -16 | -8
CCCCCOc1ccc(CN2CCOCC2)cc1Cl | -3 | 40 | -8 | 8 | 16 | 61*
CCOc1cc(/C=c2/sc3nc4ccccc4n3c2=O)cc(I)c1OCC | nt | nt | -3 | nt | nt | nt
Clc1cccc(CSc2nnc(-c3cccnc3)n2Cc2ccco2)c1 | 9 | 9 | 12 | -2 | 37* | -18
SMILES | E coli RNAP | RORa activator | HePTP inhibitor | MMP13 inh | AP ELISA ortho | SF-1 act
CC1=CC(=C2C(=O)c3ccccc3C2=O)C=C(C)O1 | 10 | 57* | 7 | -8 | 11 | 42
CC(=O)CC(=O)Nc1ccc(Cl)cn1 | nt | nt | 8 | nt | nt | nt
Cc1ccc(Nc2nc(=O)c3cccnc3s2)cc1 | -6 | 50* | 7 | 0 | 28 | 53*
O=C(Nc1ccc(Cl)c(-c2nc3ccccc3s2)c1)c1cccs1 | nt | nt | 7 | nt | nt | nt
O=C(Nc1cccnc1)c1ccc(-c2ccc(Br)cc2)o1 | nt | nt | -14 | nt | nt | nt
O=C(Nc1ccccc1)N1CC=C(c2ccccc2)CC1 | 1 | 49* | 0 | -1 | 11 | 87*
OC1(c2cccc(C(F)(F)F)c2)CCN(c2ncnc3c2[nH]c2ccccc23)CC1 | 7 | -24 | 4 | -51 | nt | -22
Cc1cccc(NC(=O)c2cc3ccccc3c(=O)o2)n1 | 4 | 57* | -1 | 1 | 8 | 65*
CC1=NN(c2ccc(Oc3ccccc3)c(S(=O)(=O)O)c2)C(=O)C1 | nt | nt | -4 | nt | nt | nt
O=C(Nc1nccs1)c1sc2ccccc2c1Cl | nt | nt | 82* | nt | nt | nt
CCOc1ccc2nc(NC(=O)COC)sc2c1 | 3 | 7 | -4 | 3 | 1 | 15
O=C(NCc1nc2ccccc2[nH]1)c1ccco1 | 25* | 3 | 0 | 3 | -4 | -8
Cc1cc(-c2ccccc2)nc(N2CCC(C(=O)NC(C)C)CC2)n1 | 5 | 67* | 5 | -12 | 4 | 97*
CCCOc1ccc(/C=N/NS(=O)(=O)c2ccc3ccccc3c2)cc1OC | nt | nt | 103* | nt | nt | nt
COc1ccccc1/C=C1\C(=O)NC(=O)N(c2ccc(Br)cc2)C1=O | nt | nt | 4 | nt | nt | nt
COc1cc(/C=C2\N=C(c3ccccc3)OC2=O)cc(Br)c1OCc1c(C)no[n+]1[O-] | nt | nt | 4 | nt | nt | nt
CN(C)c1ccc(-c2nc3ccccc3n2C)cc1 | -4 | -62 | 2 | -363 | 11 | -59
Cc1noc(C)c1C(=O)OCC(=O)c1cc(C)n(Cc2ccccc2Cl)c1C | 8 | 49* | 8 | 6 | 7 | 29
COC(=O)c1ccccc1NC(=O)c1cc(-c2ccc(OC)cc2OC)nc2ccccc12 | nt | nt | 0 | nt | nt | nt
CCOC(=O)C(=O)N1c2ccccc2C(Nc2ccccc2)CC1C (configuration not stated) | nt | nt | 10 | nt | nt | nt
CCc1ccc(S(=O)(=O)NNc2ccccc2)cc1 | nt | nt | -12 | nt | nt | nt
O=C1NC(=Nc2ccc(F)cc2)S/C1=C/C=C/c1ccccc1 | nt | nt | -8 | nt | nt | nt
CCOC(=O)c1c(C)nc(-c2ccccc2)nc1N | 9 | 51* | 2 | -3 | 12 | 58*
O=C(/C=C/c1ccc(-c2cc(Cl)ccc2Cl)o1)c1ccco1 | nt | nt | 60* | nt | nt | nt
CC(C)Oc1ccc(C(=O)NCc2cccnc2)cc1 | 13 | -9 | 104*! | 0 | 4 | -16
CC1CCN(C(=O)CSc2nc3ccccc3[nH]2)CC1 | 2 | 61* | 2 | 3 | 17 | 44
O=C(NCc1ccccn1)Nc1cccc(NC(=O)NCc2ccccn2)c1 | -3 | 28 | 6 | -8 | 17 | 20
